Measured values taken from ChEMBL document CHEMBL1649215, “In vitro activities of trioxaquines against Schistosoma mansoni” (2009).
Activity calls are given as the source filed them. The rule behind the calls is not given here.

Tests used:
Schistosoma mansoni [1] = test: Antiparasitic activity against Schistosoma mansoni larva assessed as reduction of body contractility and movement at 5 ug/ml; format: functional, organism-based
Method in brief: (§1)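 Brazilian S. mansoni maintained in Swiss OF1 mice. Schistosomula recovered 21 days after percutaneous infection with 400 cercariae, and adults 49 days after 120 cercariae. Final concentration was 5 µg/ml for larvae and 50 µg/ml for adults, in RPMI/Tween 80/DMSO (1,000/0.95/3.8). Survival was followed over time and compared by pairwise log-rank tests (α = 1%).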

Schistosoma mansoni [2] = test: Antiparasitic activity against Schistosoma mansoni adult worm assessed as reduction of body contractility and movement at 50 ug/ml; format: functional, organism-based; method in brief: as §1
Schistosoma mansoni [3] = test: Antiparasitic activity against Schistosoma mansoni larva assessed as reduction of body contractility and movement at 5 ug/ml
Schistosoma mansoni [4] = test: Antiparasitic activity against Schistosoma mansoni adult worm assessed as reduction of body contractility and movement at 50 ug/ml
Schistosoma mansoni [5] = test: Antiparasitic activity against Schistosoma mansoni adult worm assessed as reduction of body contractility and movement at 50 ug/ml within 7 hrs
Schistosoma mansoni [6] = test: Antiparasitic activity against Schistosoma mansoni larva assessed as reduction of body contractility and movement at 5 ug/ml within 7 hrs; format: functional, organism-based; method in brief: as §1
Schistosoma mansoni [7] = test: Antiparasitic activity against Schistosoma mansoni assessed as parasite death at 300 ug/ml; format: functional
Method in brief: (§2)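 Schistosomula (day 21) and adults (day 49) were taken from percutaneously infected Swiss OF1 mice. Compounds were serially diluted in DMSO, with the last step into RPMI containing Tween 80, and worms were exposed across a concentration and time range. Survival was recorded and groups compared by pairwise log-rank tests (α = 1%).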

Schistosoma mansoni [8] = test: Antiparasitic activity against Schistosoma mansoni assessed as parasite death at 10 ug/ml; format: functional; method in brief: as §2
Schistosoma mansoni [9] = test: Antiparasitic activity against Schistosoma mansoni assessed as parasite death at 100 ug/ml; format: functional; method in brief: as §2
Schistosoma mansoni [10] = test: Antiparasitic activity against Schistosoma mansoni assessed as parasite death at 5 ug/ml; format: functional; method in brief: as §2

| Compound | Activity (Schistosoma mansoni [1]) | Activity (Schistosoma mansoni [2]) | Activity (Schistosoma mansoni [3]) | Activity (Schistosoma mansoni [4]) | Activity (Schistosoma mansoni [5]) | Activity (Schistosoma mansoni [6]) | Activity (Schistosoma mansoni [7]) | Activity (Schistosoma mansoni [8]) | Activity (Schistosoma mansoni [9]) | Activity (Schistosoma mansoni [10]) |
| --- | --- | --- | --- | --- | --- | --- | --- | --- | --- | --- |
| Clc1ccc2c(NCCN3CCC4(CC3)OCC3(CCCCC3)OO4)ccnc2c1 | Active | Active | Active | Active | Active |  |  |  |  |  |
| CN(C1CCC2(CC1)OCC(C)(C)OO2)[C@H]1CC[C@H](Nc2ccnc3cc(Cl)ccc23)CC1 (stereo partly specified) | Active | Active | Active | Active | inactive | inactive |  |  |  |  |
| CC1(C)COC2(CCC(N[C@H]3CC[C@H](Nc4ccnc5cc(Cl)ccc45)CC3)CC2)OO1 (stereo partly specified) | Active | Active | Active | Active | Active | Active |  |  |  |  |
| Clc1ccc2c(NCCN3CCC4(CC3)OCC3(CCCC3)OO4)ccnc2c1 | Active | Active | Active | Active | Active | Active |  |  |  |  |
| CC1(C)COC2(CCC(N[C@H]3CC[C@H](Nc4ccnc5cc(C(F)(F)F)ccc45)CC3)CC2)OO1 (stereo partly specified) | Active | Active | Active | Active | Active |  |  |  |  |  |
| CO[C@H]1O[C@@H]2O[C@@]3(C)CC[C@H]4[C@H](C)CC[C@@H]([C@H]1C)[C@@]24OO3 [ARTEMETHER] |  |  |  |  |  |  | 100% |  |  |  |
| C[C@H]1[C@H](OC(=O)CCC(=O)O)O[C@@H]2O[C@@]3(C)CC[C@H]4[C@H](C)CC[C@@H]1[C@@]24OO3 [ARTESUNATE] |  |  |  |  |  |  | 100% |  |  |  |
| Clc1ccc2c(N[C@H]3CC[C@H](NC4CCC5(CC4)OCC4(CCCC4)OO5)CC3)ccnc2c1 (stereo partly specified) | Active | Active | Active | Active | Active | Active | 100% | 100% | 100% | 100% |
| O=C(C1CCCCC1)N1CC(=O)N2CCc3ccccc3C2C1 (stereo unspecified) [PRAZIQUANTEL] | Active | Active | Active | Active |  |  |  | 100% |  | 100% |
